This note sets out measurements from paper PMC4026406 (Drug Design, Development and Therapy, 2014).

What is called MIC is the lowest concentration found to suppress growth. By zone of inhibition is commonly meant the size of the clear area around the sample on an inoculated plate. Usually LD50 stands for the dose expected to kill half of the subjects tested. Read a high LD50 as a less toxic substance.

In brackets after ≈: the same amount, converted by molar mass. A value given as a limit tells only on which side of the number the result lay.

Data set [1] relates to Escherichia coli IFO 3301. The data set can be described thus: Determination of MIC. Format: cell-based. The following applies: IFO3301, 24 h, read-out: MIC EC. The essentials: (§1)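 Broth two-fold dilution against IFO strains. Test compound and reference agents were dissolved in DMSO at 128 μg/mL and diluted two-fold from 128 to 0.5 μg/mL. Wells were inoculated with organism suspensions at 10^6 CFU/mL and incubated at 36°C for 24 h.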

Data set [2] relates to Bacillus subtilis IFO 3007. Briefly: Determination of MIC. It counts as cell-based. The conditions noted are these: IFO3007, 24 h, read-out: MIC BS. The essentials: as §1
In data set [3] the test system is Staphylococcus aureus IFO 3060. The data set can be described thus: Determination of MIC. It counts as cell-based. The conditions noted are these: IFO3060, 24 h, read-out: MIC SA. In a few lines:
as §1

Data set [4] concerns Micrococcus luteus IFO 3232. The data set can be described thus: Determination of MIC. It counts as cell-based. The conditions noted are these: IFO3232, 24 h, read-out: MIC ML. In a few lines:
as §1

For data set [5], the system named is Escherichia coli IFO 3301. The data set can be described thus: Agar disc diffusion, growth inhibition zone. It counts as cell-based. The following applies: IFO3301, 24 h, read-out: Diameter of growth inhibition zone EC. In a few lines: (§2)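 Filter paper discs (8 mm) were loaded with test compound in DMSO at 200 μg/disc, with gentamicin, ampicillin trihydrate and clotrimazole discs at 100 μg/disc. Discs were placed on Müller–Hinton agar plates previously inoculated with IFO strains and incubated at 37°C. Inhibition zone diameters were read after 24 h for bacteria and 48 h for C. albicans.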
Background: In agar diffusion tests the substance spreads into inoculated agar from a disc or well.

The test system of data set [6] is Pseudomonas aeruginosa IFO 3448. Briefly: Determination of MIC. Format: cell-based. The following applies: IFO3448, 24 h, read-out: MIC PA. In a few lines:
as §1

Data set [7] concerns Candida albicans IFO 0583. Briefly: Agar disc diffusion, growth inhibition zone. Format: cell-based. The conditions noted are these: for inhibitory activity against C. albicans (in words): 200 μg/disc, compared with clotrimazole. In a few lines:
as §2

For data set [8], the system named is Candida albicans IFO 0583. The data set can be described thus: Determination of MIC. Format: cell-based. The following applies: IFO0583, read-out: MIC CA. In a few lines:
as §1

Data set [9] deals with carrageenan-induced paw edema. The data set can be described thus: Carrageenan-induced paw edema method in rats. Format: in vivo, Sprague Dawley rats. The conditions noted are these: for anti-inflammatory potency ratio relative to indomethacin: 40 mg/kg versus indomethacin. The essentials:
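Male Sprague Dawley rats (140–190 g, 20–23°C, 2-day acclimatisation) were used in groups of five. Test compound (20 or 40 mg/kg) or indomethacin (5 mg/kg) was given i.p. in 1 mL 0.5% aqueous CMC. One hour later, 0.1 mL 1% carrageenan in saline went into the right hind paw, with saline in the left. Paw volume was measured by water plethysmometer at 4 h. Protection was calculated versus vehicle control and reported as mean ± SEM, Student's t-test.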

Data set [10] relates to normal albino mice. The data set can be described thus: Oral acute toxicity. It counts as in vivo. The following applies: oral, mice; for LD16 / LD84: mortality at 24 hours. In a few lines:
(§3)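 Albino mice of either sex were dosed in six groups of six. Test compound was given by oral intubation as fresh suspensions (1–12%) in 0.5% aqueous CMC at 250, 500, 750, 1,000, 1,250 and 1,500 mg/kg. Mortality was recorded at 24 h, and LD16, LD50 and LD84 were calculated.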

Data set [11] is described as follows: Oral acute toxicity. It counts as in vivo, mice. The following applies: both, albino, mouse, in vivo, po. The essentials: as §3
The mark [12] stands for this setting: Candida albicans, IFO0583, 48 h, read-out: Diameter of growth inhibition zone CA.

On to `CC1(C)S[C@@H]2[C@H](NC(=O)[C@H](N)c3ccccc3)C(=O)N2[C@H]1C(=O)O` [Ampicillin, ampicillin, reference compound], for which the MIC is 2 µg/mL (≈ 5.72 µM) in data set [1]; 0.5 µg/mL (≈ 1.43 µM) in data set [2]; 2 µg/mL (≈ 5.72 µM) in data set [3]; 2 µg/mL (≈ 5.72 µM) in data set [4]; 2 µg/mL (≈ 5.72 µM) in data set [6]. Moreover, in data set [5], the zone of inhibition at 100 µg/disc was 17 mm.

As for `Clc1ccccc1C(c1ccccc1)(c1ccccc1)n1ccnc1` [Clotrimazole, clotrimazole, reference compound], the zone of inhibition at 100 µg/disc in [7] (setting [12]) worked out at 21 mm. Moreover, in [8], the MIC came out at 2 µg/mL (≈ 5.8 µM).

For the compound `CCOC(=O)N1CCN(Cn2nc(C34CC5CC(CC(C5)C3)C4)n(-c3ccccc3)c2=S)CC1` [Compound 6b, Ethyl 4-{[3-(adamantan-1-yl)-4-phenyl-5-sulfanylidene-4,5-dihydro-1H-1,2,4-triazol-1-yl]methyl}piperazine-1-carboxylate], the zone of inhibition at 200 µg/disc in [7] (setting [12]) and in data set [5] was less than 10 mm throughout. The minimal inhibitory concentration (MIC) in data set [2] was found to be 16 µg/mL (≈ 33.2 µM).

Turning to `CN(C)CCSc1nnc(C23CC4CC(CC(C4)C2)C3)n1C` [Compound 9a, 2-{[5-(Adamantan-1-yl)-4-methyl-4H-1,2,4-triazol-3-yl]sulfanyl}-N,N-dimethyl-ethanamine], the zone of inhibition at 200 µg/disc in data set [7] (setting [12]) and in data set [5] was less than 10 mm each time.

Consider `COCCSc1nnc(C23CC4CC(CC(C4)C2)C3)n1-c1ccccc1` [Compound 11, 5-(1-Adamantyl)-3-[(2-methoxyethyl)sulfanyl]-4-phenyl-1,2,4-triazole], for which the “reduction in edema at both dose levels” value in [9] (20 and 40 mg/kg intraperitoneal, rats) was “did not show any significant anti-inflammatory activity”. In addition, the zone of inhibition at 200 µg/disc in [7] (setting [12]) and in [5] was less than 10 mm in each case.

In the case of `CCOC(=O)CSc1nnc(C23CC4CC(CC(C4)C2)C3)n1-c1ccccc1` [Compound 13, Ethyl 2-[5-(1-adamantyl)-4-phenyl-1,2,4-triazol-3-ylsulfanyl]acetate], the “anti-inflammatory potency ratio relative to indomethacin” value in [9] is listed as “about 15%”. The “inhibitory activity against C. albicans (in words)” value in data set [7] is on record as “marginal activity”. The zone of inhibition at 200 µg/disc in [7] (setting [12]) worked out at 12 mm. In addition, the MIC in data set [2] was determined as 16 µg/mL (≈ 40.2 µM). In addition, in data set [3], the MIC came to 4 µg/mL (≈ 10.1 µM). In [10], the “LD50 as percent of that of indomethacin” value was determined as 5.41%, the LD16 came to 499 mg/kg and the LD84 is recorded as 1,435 mg/kg. In data set [11], this compound gave an LD50 at 24 h of 924 mg/kg. Moreover, the zone of inhibition at 200 µg/disc in data set [5] is less than 10 mm.

With `O=C(O)CSc1nnc(C23CC4CC(CC(C4)C2)C3)n1-c1ccccc1` [Compound 14, 2-[5-(1-Adamantyl)-4-phenyl-1,2,4-triazol-3-ylsulfanyl]acetic acid], the “anti-inflammatory potency ratio relative to indomethacin” value in [9] is reported as “about 15%”. In [7], the “inhibitory activity against C. albicans (in words)” value was “marginal activity”. Besides, the zone of inhibition at 200 µg/disc in data set [7] (setting [12]) is 12 mm. The MIC in [3] was found to be 8 µg/mL (≈ 21.7 µM). Moreover, in [10], the “LD50 as percent of that of indomethacin” value came out at 9.03%, the LD16 is recorded as 295 mg/kg and the LD84 is recorded as 1,338 mg/kg. The LD50 at 24 h in [11] came to 554 mg/kg. The zone of inhibition at 200 µg/disc in [5] was less than 10 mm.

For `CNC(C)C1CCC(N)C(OC2C(N)CC(N)C(OC3OCC(C)(O)C(NC)C3O)C2O)O1` (centres unmarked) [Gentamicin, gentamicin, reference compound], the MIC in [1] worked out at 0.5 µg/mL (≈ 1.05 µM); in data set [2], 2 µg/mL (≈ 4.19 µM); in data set [3], 2 µg/mL (≈ 4.19 µM); in data set [4], 2 µg/mL (≈ 4.19 µM); in [6] it was 1 µg/mL (≈ 2.09 µM). Moreover, the zone of inhibition at 100 µg/disc in [5] amounted to 20 mm.
